# KCNQ1 block – blocks the human KCNQ1 potassium channel; CHO-K1 KCNQ1, FluxOR thallium flux fluorescence; hits give high values; B-score at 10 µM; hit rate 1.3% among 310,000;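 active = compounds whose thallium flux B-score, printed positive for inhibition, exceeds three library SD while starting fluorescence stays within three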;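 note: channel opened by potassium depolarization with thallium stimulus after 20 min compound exposure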
# Kir21 block – Kir2.1 (mouse) channel inhibition; HEK293-Kir2.1, FluxOR thallium flux fluorescence; hits give low values; AID 1672; B-score at 10 µM; hit rate 0.85% among 310,000;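 active = fluorescence ratio B-score at or below minus 3 SD of library scores, with starting-brightness B-score within 2 SD, cut at about -4.2 in these data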;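 note: channel flux triggered by added potassium and thallium sulfate stimulus; B-score of peak minus minimum fluorescence over baseline after thallium stimulus; more negative B-score means stronger Kir2.1 block with less thallium influx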
# KCNQ1 pot – potentiators or activators of human KCNQ1 potassium channel. CHO-K1 KCNQ1, thallium flux FluxOR fluorescence; hits give high values. P51787. B-score at 10 µM. AID 2648. hit rate 0.35% among 310,000;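 active = fluorescence ratio B-score, a plate-corrected score, at least three library SD, with initial intensity B-score within 5 SD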
#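 Medium – assay buffer, equal DMSO in all wells · Material – CHO-K1 cell line with stable KCNQ1 potassium channel expression · Signal – kinetic FluxOR thallium fluorescence, 10-s 1-Hz baseline, 110-s post-stimulus read · Compound – single concentration per compound, DMSO matched to controls · Schedule – 37 °C overnight plating, 90-min dark dye load, 20-min compound pretreatment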
# KCNK9 block – human KCNK9 channel inhibition; hit rate 1.2% among 310,000; B-score at 10 µM; HEK293 KCNK9, FluxOR thallium flux fluorescence; hits give low values;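 active = ratio B-score over 3 SD below the library mean, with starting fluorescence within 5 SD of its mean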;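 note: negative B-score means less thallium flux so channel inhibition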
# Target sequence (Q9NPC2 whole entry, looked up): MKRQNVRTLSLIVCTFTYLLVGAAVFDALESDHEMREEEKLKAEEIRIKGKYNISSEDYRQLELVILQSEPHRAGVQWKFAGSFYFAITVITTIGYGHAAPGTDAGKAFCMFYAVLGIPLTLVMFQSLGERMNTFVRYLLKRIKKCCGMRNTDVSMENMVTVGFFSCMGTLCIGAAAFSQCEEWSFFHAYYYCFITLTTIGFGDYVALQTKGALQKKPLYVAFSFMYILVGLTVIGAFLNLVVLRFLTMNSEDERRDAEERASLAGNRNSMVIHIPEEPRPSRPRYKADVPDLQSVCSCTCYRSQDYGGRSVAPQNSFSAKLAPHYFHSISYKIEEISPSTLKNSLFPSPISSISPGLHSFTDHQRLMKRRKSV
# hERG protect – shields human hERG channel from block by proarrhythmic agents. Q12809. CHO-hERG, FluxOR thallium flux, dofetilide IC70 present. activation (rescue from dofetilide block), less the hit threshold, % at 10 µM. hit rate 0.51% among 310,000. AID 1511;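 active = activation above the mean of controls blocked by dofetilide plus 5 SD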;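 note: thallium influx through hERG after potassium depolarization seen as dye fluorescence rise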
# KCNK3 inh – human KCNK3 channel inhibition, primary screen; O14649; CHO-KCNK3 thallium flux, FluxOR fluorescence; hits give low values; B-score at 10 µM; hit rate 0.84% among 340,000; AID 602410;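 active = B-score under library mean minus 4 SD, starting fluorescence ratio at most library mean plus 5 SD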;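 note: more negative B-score means stronger inhibition of thallium flux through KCNK3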
# A number is an active result; – = inactive; · = not tested or not shown. Rows were chosen to be rich in hits. Some 3.7% of all compounds tested hit in one or more screens of this group.
SMILES,KCNQ1 block,Kir21 block,KCNQ1 pot,KCNK9 block,hERG protect,KCNK3 inh
CC(Oc1cccc(Cl)c1)C(=O)Nc1cc(S(=O)(=O)N2CCOCC2)ccc1N1CCCC1 (centres undefined),–,–,–,–,–,–
CC(C)c1cc(Br)ccc1OCCCN1C(=O)NC(C)(C)C1=O,–,-6.8,–,–,–,–
S=c1cn[nH]c2ccccc12,·,·,·,·,·,–
CC1CCc2nc(NC(=O)c3cc(C(C)(C)C)nn3C)sc2C1 (centres undefined),–,–,–,–,–,–
NC(=O)c1cc(Cl)ccc1OCC(=O)NC1CC1,·,·,·,·,·,–
Cc1ccccc1NC(=S)N(CCc1c(C)[nH]c2ccc(F)cc12)Cc1ccncc1,–,–,–,–,–,–
CC(C)NS(=O)(=O)c1ccc(NC(=O)C(C)Oc2ccc(C(=O)c3ccccc3)cc2)cc1 (centres undefined),–,–,12,–,–,–
CCOC(=O)c1sc(NC(=O)c2cc(-c3ccccc3C)nc3ccccc23)c(C#N)c1C,10,–,–,–,–,–
COc1ccccc1NNC(=O)c1cc(C(C)(C)C)nn1Cc1ccccc1,6,–,–,–,–,–
N#Cc1nc(COc2ccccc2F)oc1N1CCCCCC1,·,·,·,·,·,–
CCC(OC(=O)c1cccs1)C(=O)NCc1ccco1 (centres undefined),–,–,–,–,51,–
COc1ccc(CC(C)N2CCN(Cc3ccccc3)CC2)cc1OC (centres undefined),–,–,–,–,–,–
COc1ccc(NC(=O)CN2C(=O)NC(c3ccccc3)(c3ccccc3)C2=O)cc1,–,–,–,–,–,–
COc1cc(NC(=O)Cn2cnc(S(=O)(=O)N3CCC(C)CC3)c2)cc(OC)c1OC,–,–,–,–,–,-9
Oc1ccc(N=Nc2nc(-c3ccccc3)c(-c3ccccc3)[nH]2)cc1,–,–,–,-7.4,–,–
Cc1ccc(OCC(=O)N2N=C(C(F)(F)F)CC2(O)C(C)(C)C)cc1C (centres undefined),7,-4.2,–,–,–,–
CCN1C(=NCCCOC(C)C)N[C@@H](CCc2ccccc2)[C@H](C(=O)NCCCOC(C)C)[C@H]1C,·,·,·,·,·,–
CC(C)CCN1C(=O)c2ccc(C(=O)Nc3ccc(Br)cc3C(=O)O)cc2C1=O,6,–,–,–,–,–
CCN(CC)CCNC(=O)C1CCN(S(=O)(=O)c2c(C)noc2/C=C/c2ccccc2F)CC1,–,-4.59,–,–,–,–
COc1cccc(-c2cc(C(=O)Nc3ccc([N+](=O)[O-])cn3)c3ccccc3n2)c1,–,–,–,-7.8,–,–
CCOc1ccc2c(c1)sc(N)[n+]2Cc1cc(C)cc2cccnc12,–,-4.3,–,–,–,–
O=C1C=C(c2ccc3c(c2)OCCO3)C[C@@H](c2ccc(F)cc2)C1,·,·,·,·,·,–
CCN(CCN(C)C)C(=O)C1CCN(S(=O)(=O)c2c(C)noc2/C=C/c2ccccc2F)CC1,–,-5.02,–,–,–,–
C/C(N)=C(/C#N)C(=O)COC(=O)c1cc(-c2cccc3ccccc23)nc2ccccc12,6,–,–,–,–,–
COc1ccccc1CC(=O)N(CCC1=CCCCC1)c1c(N)n(Cc2ccccc2)c(=O)[nH]c1=O,–,–,–,–,–,–
SMILES,KCNQ1 block,Kir21 block,KCNQ1 pot,KCNK9 block,hERG protect,KCNK3 inh
O=S(=O)(c1ccccc1)N(Cc1ccccc1)c1ccccn1,–,-6.7,–,–,–,–
O=C(CC(SCc1ccco1)c1ccc(O)cc1)c1cccs1 (centres undefined),–,-4.75,–,–,–,–
Fc1ccc(C(c2nnnn2Cc2ccccc2)N2CCSCC2)cc1 (centres undefined),–,–,–,–,–,–
COc1ccc(CCNc2nnc(Sc3nnnn3-c3ccccc3)s2)cc1OC,–,-4.47,–,–,–,–
CCOc1ccc2ccccc2c1CNCCc1ccc(S(N)(=O)=O)cc1,–,-4.4,–,–,–,–
OC1(c2ccc(F)cc2)CCN(Cc2ccccc2)C1 (centres undefined),–,-4.45,–,–,–,–
N#CC1=C(N)Oc2ccc3ccccc3c2C1c1cccnc1 (centres undefined),–,–,–,–,4.9,–
O=C(Nc1cccc(C(F)(F)F)c1)c1csc(-c2ccncc2)n1,–,–,–,–,–,–
CCc1ccc(OCCSc2nc3ccccc3n2CC(=O)O)cc1,–,–,–,–,–,–
Cc1ccc(NC(=S)NCCSc2ccc(Cl)cc2)cc1,–,–,–,–,–,–
CC(C)Oc1ccccc1OCCN(C)C,–,–,–,–,–,–
O=C(Nc1ccc([N+](=O)[O-])cn1)c1cc(-c2cccc(Cl)c2)nc2ccccc12,–,–,–,-7.1,–,–
Cc1ccc(-c2csc(/C(C#N)=C(\O)CCl)n2)cc1,6,–,–,–,–,–
O=[N+]([O-])c1cc(Br)c(O)c(C=Nc2ccc(N3CCOCC3)cc2)c1,11,–,–,–,–,–
O=c1[nH]sc2ccccc12,–,–,13,–,–,–
O=C(Cc1nnc(NC(=O)Nc2ccc(F)cc2)s1)NCc1ccccc1,–,–,–,–,–,–
CCn1c(CNC(=O)c2cccc(C)c2)nnc1SCC(=O)N1CCOCC1,–,–,–,–,–,–
O=C(C1CCN(S(=O)(=O)c2ccccc2F)CC1)N1CCN(Cc2ccc3c(c2)OCO3)CC1,·,·,·,·,·,–
Cc1cc(C(C)(C)C)cc(C)c1S(=O)(=O)N1CCN(C(=O)c2cc([N+](=O)[O-])c[nH]c2=O)CC1,–,–,–,–,–,–
CC1=CC(C)(C)N2C(=O)C3(C(C#N)=C(N)Oc4cc(O)ccc43)c3cccc1c32 (centres undefined),6,–,–,–,–,–
CCc1nc(NCC2CCCO2)c2oc3ccccc3c2n1 (centres undefined),–,–,–,–,–,-28
CCOc1ccc(NC(=S)N(CCN2CCOCC2)Cc2cc3cc4c(cc3[nH]c2=O)OCO4)cc1,–,–,–,–,–,–
O=c1c2c3c(sc2[nH]c(=S)n1Cc1ccco1)CCC3,–,–,15,–,10.9,–
Cc1ccc(Cl)c(OCC(=O)NCC(c2cccs2)N2CCOCC2)c1 (centres undefined),–,-7.8,–,–,–,–
Cc1sc2ncnc(N3CCC(C(=O)Nc4ccc(Cl)c(Cl)c4)CC3)c2c1C,·,·,·,·,·,-10
CC(C)c1ccc2c(c1)C(N1CCNCC1)Cc1ccc(F)cc1S2 (centres undefined),–,-5.2,–,–,–,–
O=C(C1CCCC1)N1CCCC(Nc2ccc(F)cc2)C1 (centres undefined),–,–,–,–,–,–
Cc1ccc(SCCNC(=O)c2ccc(C)c(S(=O)(=O)Nc3cccc(C)c3)c2)cc1,–,–,–,–,–,-11.4
O=S(=O)(c1cccc(-c2n[nH]c(=S)n2-c2ccc(OC(F)(F)F)cc2)c1)N1CCOCC1,·,·,·,·,·,–

# Screens (PubChem BioAssay)
